Activity calls are given as the source filed them. The rule behind the calls is not given here.

A short description of data set [1]: Toxicity assessed as inhibition of cell viability of UVB irradiated human HaCaT cells at 5 uM administered 2 hrs before irradiation by MTT assay. Type of data set: cell-based. The note with it: read-out: Inhibition. Put shortly: (§1)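 HaCaT cells in DMEM/10% FBS were pretreated with compounds in ethanol (final ≤0.1%) 2 h before a single 40–50 mJ/cm² UVB dose. Viability was read by MTT reduction to formazan 24 h after irradiation. Inhibition is expressed relative to maximal viability of drug-free samples, means ± SEM (n = 6).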
(In general: Formazan colour is commonly taken as a measure of viable cells.)

The nature of data set [2]: Toxicity assessed as inhibition of cell viability of UVB irradiated human HaCaT cells at 10 uM administered 2 hrs before irradiation by MTT assay. The note with it: read-out: Inhibition. Type of data set: cell-based. An outline of the steps:
as §1

The test system of data set [3] is HaCaT. Description: Inhibition of TNFalpha production in UVB irradiated human HaCaT cells at 10 uM administered 2 hrs before irradiation by fluoroimmunoassay. In kind it is functional. Put shortly: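 Confluent HaCaT cells (seeded at 2 × 10^5 cells/mL in DMEM/10% FBS) received compounds in ethanol (final ≤0.1%) 2 h before 40–50 mJ/cm² UVB. […] IC50 with 95% CI came from at least four concentrations.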

For data set [4], the system named is HaCaT. Description: Inhibition of TNFalpha production in UVB irradiated human HaCaT cells at 5 uM administered 2 hrs before irradiation by fluoroimmunoassay. Type of data set: functional. An outline of the steps: (§2)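 Confluent HaCaT cells (seeded at 2 × 10^5 cells/mL in DMEM/10% FBS) received compounds in ethanol (final ≤0.1%) 2 h before 40–50 mJ/cm² UVB.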

The test system of data set [5] is HaCaT. As to the kind of experiment: Inhibition of NF-kappaB activation in UVB irradiated human HaCaT cells at 10 uM administered 2 hrs before irradiation by EMSA.
In the next data set the test system is Neutrophil. As to the kind of experiment: Antioxidant activity assessed as inhibition of reactive oxygen species generation in TPA-stimulated human neutrophils.
Data set [6] has as its system HaCaT. As to the kind of experiment: Inhibition of TNFalpha production in UVB irradiated human HaCaT cells administered 2 hrs before irradiation by fluoroimmunoassay. In kind it is functional, cell-based. The note with it: light or radiation study. An outline of the steps: as §2

In the case of `CC1=CCC[C@H]2[C@](C)(Cc3cc(O)c(SCCO)cc3O)[C@@H](C)CC[C@]12C`, in data set [1], the cytotoxicity at 2 h, 5 µM came to 21.4%. For the same compound, the cytotoxicity at 2 h, 10 µM in data set [2] was 48.4%.
For the compound `CC1=CCC[C@H]2[C@](C)(Cc3cc(O)c(Sc4ccc(C)cc4)c(Sc4ccc(C)cc4)c3O)[C@@H](C)CC[C@]12C`, in data set [1], the cytotoxicity at 2 h, 5 µM was 0%. The Inhibition with HaCaT [3] and in the data set on HaCaT [4] was 0% throughout. Further, the cytotoxicity at 2 h, 10 µM in data set [2] worked out at 0%.
Turning to `CC1=CCC[C@H]2[C@](C)(Cc3cc(O)cc(SCC(O)CO)c3O)[C@@H](C)CC[C@]12C` (some centres undefined), the cytotoxicity at 2 h, 5 µM in data set [1] was 13.6%. Further, in data set [2], the cytotoxicity at 2 h, 10 µM was determined as 14%.
The like results for `CC1=CCC[C@H]2[C@](C)(Cc3cc(O)c(SCCO)c(SCCO)c3O)[C@@H](C)CC[C@]12C` were, in that order, 18.1% and 28.5%.
In the same order, the values of `CC1=CCC[C@H]2[C@](C)(Cc3cc(O)cc(SCCO)c3O)[C@@H](C)CC[C@]12C` are 20.6% and 22.5%.
Regarding `CC1=CCC[C@H]2[C@](C)(Cc3cc(O)c(Sc4ccccc4)c(Sc4ccccc4)c3O)[C@@H](C)CC[C@]12C`, in data set [1], the cytotoxicity at 2 h, 5 µM was determined as 0%. Besides, the Inhibition in the data set with HaCaT [3] and in the data set on HaCaT [4] was 0% throughout. The cytotoxicity at 2 h, 10 µM in data set [2] was determined as 0%.
As for `CC1=CCC[C@H]2[C@](C)(Cc3cc(O)cc(SCC(=O)O)c3O)[C@@H](C)CC[C@]12C`, in data set [1], the cytotoxicity at 2 h, 5 µM stood at 18.3%. Further, the cytotoxicity at 2 h, 10 µM in data set [2] was determined as 28.5%.
Consider `CC1=CCC[C@H]2[C@](C)(Cc3cc(O)c(Sc4ccc(C)cc4)cc3O)[C@@H](C)CC[C@]12C`, for which the cytotoxicity at 2 h, 5 µM in data set [1] was 0%. Besides, the Inhibition in the data set with HaCaT [3] and in the data set with HaCaT [4] was 0% throughout. The cytotoxicity at 2 h, 10 µM in data set [2] was 0%.
As to `CC1=CCC[C@H]2[C@](C)(Cc3cc(O)cc(Sc4ccccc4)c3O)[C@@H](C)CC[C@]12C`, in data set [1], the cytotoxicity at 2 h, 5 µM worked out at 0%. For the same compound, in the data set with HaCaT [5], the result was Active. For the same compound, the Inhibition with HaCaT [3] amounted to 92.7%; in the data set on HaCaT [4] it was 55.4%. Also, the Activity entry in the data set on Neutrophil is “Dose-dependent effect”. Further, the cytotoxicity at 2 h, 10 µM in data set [2] came to 0%. In the data set on HaCaT [6], the IC50 was found to be 3.7 µM.
With `COc1cc2ccc(=O)oc2c(O)c1O` [FRAXETIN], in data set [1], the cytotoxicity at 2 h, 5 µM is 0%. Also, the Inhibition with HaCaT [3] stood at 68.1%; with HaCaT [4], 58.6%. Further, in data set [2], the cytotoxicity at 2 h, 10 µM amounted to 3.4%. In the data set with HaCaT [6], this compound gave an IC50 of 2.8 µM.
Consider `CC1=CCC[C@H]2[C@](C)(Cc3cc(O)c(Sc4ccccc4)cc3O)[C@@H](C)CC[C@]12C`, for which the cytotoxicity at 2 h, 5 µM in data set [1] was determined as 0%. The outcome in the data set on HaCaT [5] was Active. The Inhibition with HaCaT [3] is given as 74.3%; in the data set on HaCaT [4], 53.6%. Moreover, the Activity result in the data set with Neutrophil is “Dose-dependent effect”. For the same compound, the cytotoxicity at 2 h, 10 µM in data set [2] was 0%. In the data set on HaCaT [6], this compound displayed an IC50 of 4.2 µM.
For the compound `CC1=CCC[C@H]2[C@](C)(Cc3cc(O)cc(Sc4ccc(C)cc4)c3O)[C@@H](C)CC[C@]12C`, the cytotoxicity at 2 h, 5 µM in data set [1] stood at 0%. Besides, the Inhibition in the data set on HaCaT [3] and in the data set on HaCaT [4] was 0% each time. Besides, the cytotoxicity at 2 h, 10 µM in data set [2] was 0%.
Take `CC1=CCC[C@H]2[C@](C)(Cc3cc(O)c(SCC(O)CO)cc3O)[C@@H](C)CC[C@]12C` (some centres undefined): the cytotoxicity at 2 h, 5 µM in data set [1] was 12.6%. Besides, in data set [2], the cytotoxicity at 2 h, 10 µM came out at 18.6%.
The like results for `CC1=CCC[C@H]2[C@](C)(Cc3cc(O)c(SCC(=O)O)cc3O)[C@@H](C)CC[C@]12C` were, in that order, 12.4% and 13.3%.

As usually defined, the Inhibition is the relative decrease from the control value, in per cent. A lower Inhibition goes with a response near the control. What is called IC50 is the concentration that inhibits the measured activity by half. Low values mean inhibition by little substance, high ones a need for much substance.

For the origin of these results see ChEMBL document CHEMBL1139167, “Synthesis and evaluation of diverse thio avarol derivatives as potential UVB photoprotective candidates” (Bioorg Med Chem Lett, 2007).
